Measurements pooled from the literature.
Each line is one published result; the experiments were not run side by side.
FLT3 D835V: Receptor-type tyrosine-protein kinase FLT3 (FLT3, Homo sapiens, UniProt P36888, D835V)
FLT3: Receptor-type tyrosine-protein kinase FLT3 (FLT3, Homo sapiens, UniProt P36888)
FLT3 D835V/ITD: Receptor-type tyrosine-protein kinase FLT3 (FLT3, Homo sapiens, UniProt P36888, D835V/ITD)
FLT3 N841I: Receptor-type tyrosine-protein kinase FLT3 (FLT3, Homo sapiens, UniProt P36888, N841I)
FLT3 D835Y: Receptor-type tyrosine-protein kinase FLT3 (FLT3, Homo sapiens, UniProt P36888, D835Y)
FLT3 F691L/ITD: Receptor-type tyrosine-protein kinase FLT3 (FLT3, Homo sapiens, UniProt P36888, F691L/ITD)
FLT3 K663Q: Receptor-type tyrosine-protein kinase FLT3 (FLT3, Homo sapiens, UniProt P36888, K663Q)
FLT3 D835H: Receptor-type tyrosine-protein kinase FLT3 (FLT3, Homo sapiens, UniProt P36888, D835H)

COc1cc(-c2cn(C3CCc4c(F)cccc4N(CC(F)(F)F)C3=O)nn2)ccc1-n1cnc(C)c1 (stereo not shown) — remaining binding (FLT3 D835V; cell-free assay, competition with immobilised ligand; 1 µM): 97%
O=C(NCCCN1CCOCC1)c1ccc(Nc2ncc(Cl)c(-c3ccc(Cl)s3)n2)cc1 — remaining binding (FLT3 D835V; binding, competition with immobilised ligand; 1 µM): 1.3%
Cc1c(NC(=O)c2cc(C(N)=O)nc3cc(F)ccc23)c(C(F)(F)F)nn1Cc1ccc(C#N)cc1 — remaining binding (FLT3; cell-free assay, competition with immobilised ligand; 1 µM): 99%
F[C@@H]1CCN(c2nccc(-c3cnn4ncccc34)n2)C1 — remaining binding (FLT3; binding; 1 µM): 81%
O=C(c1ccc(Nc2ncc(Cl)c(-c3cc4ccccc4s3)n2)cc1)N1CCC(N2CCCC2)CC1 — remaining binding (FLT3 D835V/ITD; binding, competition with immobilised ligand; 1 µM): 7.6%
CC(C)(O)[C@H]1CC[C@H](Nc2ccc3ncc(-c4cccc(C(F)(F)F)c4)n3n2)CC1 — remaining activity (FLT3; enzyme activity, inhibitor; 1 µM): 6.31%
Cn1nc(C(F)(F)F)cc1-c1cnc(N2CCc3cc(S(=O)(=O)Nc4c(F)cc(Cl)cc4F)cc(N4CCCC4=O)c32)nc1 — remaining binding (FLT3 N841I; cell-free assay, competition with immobilised ligand; 1 µM): 94%
O=C(c1cc2cc(O)ccc2[nH]1)c1cc2cc(O)ccc2[nH]1 — remaining signal (FLT3; cell-free assay; 0.5 µM): 3.53%
N#CC1(c2ccccn2)CCN(Cc2cc(C(=O)N3CCCC3)c(=O)n3ccccc23)CC1 — remaining binding (FLT3 D835Y; cell-free assay, competition with immobilised ligand; 1 µM): 71%
Nc1ncnc2occ(-c3ccc(NC(=O)Nc4cc(C(F)(F)F)ccc4F)cc3)c12 — remaining signal (FLT3 F691L/ITD; cell-free assay, inhibitor; 20 µM): 6.5%
c1cnn2ncc(-c3ccnc(N4CCC45COC5)n3)c2c1 — remaining binding (Receptor-type tyrosine-protein kinase FLT3 (FLT3, Homo sapiens, UniProt P36888, R834Q); binding; 1 µM): 82%
Cc1ccc(C(=O)Nc2ccc(CN3CCN(C)CC3)c(C(F)(F)F)c2)cc1C#Cc1cnc2cccnn12 — remaining activity (FLT3; enzyme activity, inhibitor; 23.5 nM): 58%
Cc1cnc(-c2ccc(-c3ccc(NC(=O)Nc4c(F)cc(F)cc4F)cc3F)c3c2C(=O)NC3)[nH]1 — activity vs control (Receptor-type tyrosine-protein kinase FLT3 (FLT3, Homo sapiens, UniProt P36888, ITD); enzyme activity, inhibitor; 0.1 µM, 90 min): 6.2%
Cc1cnc(NC2CCOCC2)nc1-n1cnc(C(=O)NC(CN)c2cc(F)cc(Cl)c2)c1 (stereo not shown) — remaining activity (FLT3 D835Y; enzyme activity, inhibitor, radiometric; 1 µM): 105%
CCCOc1ccc([C@H]2[C@H](C(=O)O)[C@@H](c3ccc4c(c3)OCO4)CN2CC(=O)Nc2c(CC)cccc2CC)cc1 — remaining binding (FLT3 N841I; cell-free assay, competition with immobilised ligand; 1 µM): 93%
COc1ccnn2ncc(-c3ccnc(N(C)C)n3)c12 — remaining binding (FLT3; binding; 1 µM): 100%
O=C(c1ccc(Nc2ncc(Cl)c(-c3ccc(Cl)s3)n2)cc1)N1CCC(N2CCCC2)CC1 — remaining binding (FLT3 K663Q; binding, competition with immobilised ligand; 1 µM): 1.3%
CC(C)(C)c1nc(-c2cccc(NS(=O)(=O)c3c(F)cccc3F)c2F)c(-c2ccnc(N)n2)s1 — remaining activity (FLT3; enzyme activity, inhibitor, radiometric; 1 µM): 117%
COc1ccc(COc2ccc(Cc3cnc(N)nc3N)cc2OC)cc1 — remaining signal (FLT3; cell-free assay; 0.5 µM): 103%
O=C(c1ccc(Nc2nccc(-c3cc4ccccc4s3)n2)cc1)N1CCC(N2CCCC2)CC1 — remaining binding (FLT3 F691L/ITD; binding, competition with immobilised ligand; 1 µM): 19%
O=C1Nc2ccc(Cl)cc2C1=Cc1cc(Cl)c(O)c(Cl)c1 — remaining signal (FLT3; cell-free assay; 0.5 µM): 26.5%
Cc1cnn2ncc(-c3ccnc(N(C)C)n3)c2c1 — remaining binding (Receptor-type tyrosine-protein kinase FLT3, autoinhibited (FLT3, Homo sapiens, UniProt P36888); binding; 1 µM): 84%
CN(C)CC#Cc1ccc(OCCCc2sc(N3CCc4cccc(C(=O)Nc5nc6ccccc6s5)c4C3)nc2C(=O)O)c(F)c1 — remaining binding (FLT3 D835V/ITD; cell-free assay, competition with immobilised ligand; 1 µM): 100%
C[C@@H]1CCN(c2nccc(-c3cnn4ncccc34)n2)C1 — remaining binding (FLT3 K663Q; binding; 1 µM): 100%
Cc1ccc(C(=O)NCc2ccsc2)cc1C#Cc1cn(C(C)C)c2ncnc(N)c12 — activity vs control (FLT3; enzyme activity, inhibitor; 1 µM): 80%
Cc1ccc(Nc2nccc(N(C)c3ccc4c(C)n(C)nc4c3)n2)cc1S(N)(=O)=O — remaining activity (FLT3; enzyme activity, inhibitor; 0.5 µM): 40.7%
CC1CCCN1c1nccc(-c2cnn3ncccc23)n1 (stereo not shown) — remaining binding (FLT3 D835H; binding; 1 µM): 90%
O=[N+]([O-])c1cccc2[nH]c(CNc3nc(N4CCOCC4)nc4c3ncn4-c3ccsc3)nc12 — binding vs control (FLT3 K663Q; binding, competition with immobilised ligand; 10 µM): 5.2%
CS(=O)(=O)N1CCCC(NC(=O)[C@H](CCC2CCCCC2)NC(=O)c2ccc(CNc3ncnc4c3nnn4-c3ccccc3)cc2)C1 (stereo partly shown) — remaining binding (FLT3; cell-free assay, competition with immobilised ligand; 0.1 µM): 82%
Cc1[nH]c(/C=C2\C(=O)Nc3ccc(F)cc32)c(C)c1C(=O)N[C@H]1CCN(C(=O)N(C)C)C1 — remaining activity (FLT3; enzyme activity, inhibitor; 0.1 µM): 3%
CCCCN(CCCC)C(=O)CN1C[C@H](c2cc(OC)c3c(c2)OCO3)[C@@H](C(=O)O)[C@@H]1CC(C)(C)CCC — remaining binding (FLT3 N841I; cell-free assay, competition with immobilised ligand; 1 µM): 100%
CN(CCCC(F)(F)F)c1nccc(-c2cnn3ncccc23)n1 — remaining binding (FLT3 D835H; binding; 1 µM): 96%
Cc1ccc(NC(=O)c2ccc(C)c(C(F)(F)F)c2)cc1C#Cc1nn(C2CCC(O)CC2)c2ncnc(N)c12 (stereo not shown) — remaining signal (FLT3; cell-free assay; 10 µM): 73%
N#CCCc1ccc2c(c1)-c1[nH]c3ccc([N+](=O)[O-])cc3c1CC(=O)N2 — remaining signal (FLT3; cell-free assay; 0.5 µM): 15.1%
CCCOc1ccc(OC)c(F)c1C(=O)c1ccc(C(=O)N[C@@H]2CNC[C@H]2NC(=O)c2ccc3[nH]ncc3c2)cc1 — remaining activity (FLT3; enzyme activity, inhibitor; 10 µM): 32%
N[C@H]1CCN(c2nccc(-c3cnn4ncccc34)n2)C1 — remaining binding (FLT3 D835Y; binding; 1 µM): 97%
Cc1sc(C(=O)NC2COC2)cc1-n1cc(NC(=O)Nc2c(F)cccc2Cl)cn1 — remaining activity (FLT3; enzyme activity, inhibitor; 10 µM): 69.1%
